Measured values: ChEMBL document CHEMBL1155302, “Crystal structure, antitumour and antimetastatic activities of disubstituted fused 1,2,4-triazinones” (Bioorg Med Chem Lett, 2009)

Assays:
RPMI-8226 [1] = assay: Antitumor activity against human RPMI8226 cells assessed as cell viability at 1 uM after 24 hrs by MTT assay relative to control; assay type: functional; conditions: RPMI-8226, 24 h, read-out: Activity
Method in brief: (§1)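 RPMI 8226 peripheral blood myeloma cells were treated with 1, 50 or 100 µM compound (DMSO stock diluted into medium) for 24 h. Viability was measured by MTT reduction (SDI test), with solubilized formazan read at 570 nm. Results are % of medium-alone control, mean SD of at least three independent measurements.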

[2] = Cytotoxicity against human HSF cells assessed as cell viability at 1 uM after 24 hrs by MTT assay relative to control; assay type: cell-based; conditions: read-out: Activity
Method in brief: (§2)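 Primary skin fibroblasts were obtained by trypsinizing a healthy forearm skin fragment and grown in DMEM with 10% FBS, penicillin and streptomycin at 37 °C, 5% CO2. Cells were plated at 1 × 10⁵ per well to confluence, then exposed for 24 h to 1, 50 or 100 µM compound diluted from DMSO. MTT viability was read at 570 nm as % of medium control, mean SD of at least three independent measurements.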

[3] = Antimetastatic activity against human HeLaB cells assessed as inhibition of cell motility at 25 uM after 24 hrs relative to control; assay type: functional; design: scale not given: the % may be the effect or the level left
Method in brief: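 HeLa B cervix carcinoma cells were exposed to 25 µM compound or to culture medium alone for 24 h in a wound-migration (cell motility) assay. Cells migrating into the wound area were scored, and motility was expressed as % of the medium-only control (100%).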

RPMI-8226 [4] = assay: Antitumor activity against human RPMI8226 cells assessed as cell viability at 50 uM after 24 hrs by MTT assay relative to control; assay type: functional; conditions: RPMI-8226, 24 h, read-out: Activity; method in brief: as §1
RPMI-8226 [5] = assay: Antitumor activity against human RPMI8226 cells assessed as cell viability at 100 uM after 24 hrs by MTT assay relative to control; assay type: functional; conditions: RPMI-8226, 24 h, read-out: Activity; method in brief: as §1
[6] = Cytotoxicity against human HSF cells assessed as cell viability at 50 uM after 24 hrs by MTT assay relative to control; assay type: cell-based; conditions: read-out: Activity; method in brief: as §2
[7] = Cytotoxicity against human HSF cells assessed as cell viability at 100 uM after 24 hrs by MTT assay relative to control; assay type: cell-based; conditions: read-out: Activity; method in brief: as §2

| Structure (SMILES) | viability at 1 µM (RPMI-8226 [1]) [%] | viability at 24 h, 1 µM [2] [%] | Activity [3] [%] | viability at 50 µM (RPMI-8226 [4]) [%] | viability at 100 µM (RPMI-8226 [5]) [%] | viability at 24 h, 50 µM [6] [%] | viability at 24 h, 100 µM [7] [%] |
| --- | --- | --- | --- | --- | --- | --- | --- |
| O=c1c(-c2ccccc2)nnc2n1CCN2c1ccc(Cl)cc1 | 101 | 104 | 50 | 56 | 39 | 96 | 102 |
| O=c1c(-c2ccccc2)nnc2n1CCN2c1ccccc1Cl | 103 | 108 | 59 | 103 | 101 | 104 | 104 |
| COc1ccc(N2CCn3c2nnc(-c2ccccc2)c3=O)cc1 | 106 | 88 | 59 | 57 | 43 | 64 | 73 |
| Cc1cccc(N2CCn3c2nnc(-c2ccccc2)c3=O)c1 | 107 | 100 | 68 | 79 | 71 | 94 | 88 |
| O=c1c(-c2ccccc2)nnc2n1CCN2c1cccc(Cl)c1 | 105 | 108 | 52 | 70 | 60 | 85 | 88 |
| O=c1c(-c2ccccc2)nnc2n1CCN2c1ccc(Cl)c(Cl)c1 | 108 | 93 | 90 | 69 | 58 | 48 | 47 |
| O=c1c(-c2ccccc2)nnc2n1CCN2c1cc(Cl)ccc1Cl | 109 | 87 | 103 | 43 | 41 | 31 | 17 |
